ChEMBL document CHEMBL1806376, “Synthesis and biological properties of macrolactam analogs of the natural product macrolide (-)-A26771B” (2011)
In brackets after ≈: the same amount, converted by molar mass.

How the values were obtained:
Format in all cases: functional
Escherichia coli = experiment: Antibacterial activity against Escherichia coli ATCC 25922 by broth microdilution method
Method in brief: (§1)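 MIC values determined by broth microdilution following the CLSI method.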

Enterococcus faecalis = experiment: Antibacterial activity against Enterococcus faecalis ATCC 29212 by broth microdilution method; method in brief: as §1
Enterococcus faecium = experiment: Antibacterial activity against Enterococcus faecium 1 by broth microdilution method; method in brief: as §1
Haemophilus influenzae [1] = experiment: Antibacterial activity against Haemophilus influenzae ATCC 31517 by broth microdilution method; conditions: Haemophilus influenzae, ATCC 31517; read-out: MIC; method in brief: as §1
Haemophilus influenzae [2] = experiment: Antibacterial activity against efflux knock-out Haemophilus influenzae LS2 by broth microdilution method; conditions: Haemophilus influenzae, LS2; read-out: MIC; method in brief: as §1
Pseudomonas aeruginosa = experiment: Antibacterial activity against Pseudomonas aeruginosa ATCC 27853 by broth dilution method; method in brief: as §1
Staphylococcus aureus [3] = experiment: Antibacterial activity against Staphylococcus aureus ATCC 13709 by broth microdilution method; conditions: Staphylococcus aureus, ATCC 13709; read-out: MIC; method in brief: as §1
Staphylococcus aureus [4] = experiment: Antibacterial activity against methicillin-resistant Staphylococcus aureus Sa2 by broth microdilution method; conditions: Staphylococcus aureus, Sa2; read-out: MIC
Method in brief: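 Broth microdilution run according to the CLSI method.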

Staphylococcus aureus [5] = experiment: Antibacterial activity against Staphylococcus aureus ATCC 25923 by broth microdilution method; conditions: Staphylococcus aureus, ATCC 25923; read-out: MIC; method in brief: as §1
Staphylococcus aureus [6] = experiment: Antibacterial activity against Staphylococcus aureus ATCC 25923 by broth microdilution method in presence of 10% human serum; conditions: Staphylococcus aureus, ATCC 25923; read-out: MIC
Method in brief: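 MIC determined by broth microdilution per the CLSI method, with 10% human serum added to the medium.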

Staphylococcus aureus [7] = experiment: Antibacterial activity against Staphylococcus aureus oxford by broth microdilution method; conditions: Staphylococcus aureus, oxford; read-out: MIC; method in brief: as §1
Streptococcus pneumoniae [8] = experiment: Antibacterial activity against Streptococcus pneumoniae ATCC 49619 by broth microdilution method; conditions: Streptococcus pneumoniae, ATCC 49619; read-out: MIC; method in brief: as §1
Streptococcus pneumoniae [9] = experiment: Antibacterial activity against Streptococcus pneumoniae Pen9 IV381-221 by broth microdilution method; conditions: Streptococcus pneumoniae, Pen9 IV381-221; read-out: MIC; method in brief: as §1
[10] = Enterococcus faecalis, ATCC 29212, read-out: MIC
[11] = Enterococcus faecium, 1, read-out: MIC

Compound | MIC (Escherichia coli) | MIC (Enterococcus faecalis; [10]) | MIC (Enterococcus faecium; [11]) | MIC (Haemophilus influenzae [1]) | MIC (Haemophilus influenzae [2]) | MIC (Pseudomonas aeruginosa) | MIC (Staphylococcus aureus [3]) | MIC (Staphylococcus aureus [4]) | MIC (Staphylococcus aureus [5]) | MIC (Staphylococcus aureus [6]) | MIC (Staphylococcus aureus [7]) | MIC (Streptococcus pneumoniae [8]) | MIC (Streptococcus pneumoniae [9]) | MIC (Enterococcus faecalis) | MIC (Enterococcus faecium)
C[C@@H]1CCCCCCCCC[C@H](O)C(=O)CC(SCC(F)(F)F)C(=O)O1 (stereo not given in full) | > 64 µg/mL | 4 µg/mL (≈ 10 µM) | 4 µg/mL (≈ 10 µM) | 32 µg/mL (≈ 80.3 µM) | 2 µg/mL (≈ 5.02 µM) | > 64 µg/mL | 1 µg/mL (≈ 2.51 µM) | 1 µg/mL (≈ 2.51 µM) | 1 µg/mL (≈ 2.51 µM) | 32 µg/mL | 1 µg/mL (≈ 2.51 µM) | 4 µg/mL (≈ 10 µM) | 4 µg/mL (≈ 10 µM) | – | –
CC(=O)O[C@H]1CCCCCCCCC[C@@H](C)OC(=O)/C=C/C1=O | > 64 µg/mL | 4 µg/mL (≈ 12.3 µM) | 2 µg/mL (≈ 6.16 µM) | 32 µg/mL (≈ 98.6 µM) | 4 µg/mL (≈ 12.3 µM) | > 64 µg/mL | 0.5 µg/mL (≈ 1.54 µM) | 0.5 µg/mL (≈ 1.54 µM) | 1 µg/mL (≈ 3.08 µM) | 16 µg/mL | 1 µg/mL (≈ 3.08 µM) | 2 µg/mL (≈ 6.16 µM) | 4 µg/mL (≈ 12.3 µM) | – | –
COC1CCCCCCCCC[C@@H](C)NC(=O)/C=C/C1=O (single isomer, unassigned; diastereomer 1) | > 64 µg/mL | – | – | 2 µg/mL (≈ 6.77 µM) | 0.25 µg/mL (≈ 0.846 µM) | > 64 µg/mL | 1 µg/mL (≈ 3.38 µM) | 1 µg/mL (≈ 3.38 µM) | 1 µg/mL (≈ 3.38 µM) | 8 µg/mL | 1 µg/mL (≈ 3.38 µM) | 2 µg/mL (≈ 6.77 µM) | 8 µg/mL (≈ 27.1 µM) | 2 µg/mL (≈ 6.77 µM) | 0.5 µg/mL (≈ 1.69 µM)
CO[C@H]1CCCCCCCCC[C@@H](C)OC(=O)C(Sc2ccccc2)CC1=O (stereo not given in full) | > 64 µg/mL | > 64 µg/mL | > 64 µg/mL | > 64 µg/mL | 2 µg/mL (≈ 4.92 µM) | > 64 µg/mL | 1 µg/mL (≈ 2.46 µM) | 2 µg/mL (≈ 4.92 µM) | 1 µg/mL (≈ 2.46 µM) | 16 µg/mL | 1 µg/mL (≈ 2.46 µM) | 2 µg/mL (≈ 4.92 µM) | 1 µg/mL (≈ 2.46 µM) | – | –
C[C@@H]1CCCCCCCCC[C@H](O)C(=O)/C=C/C(=O)O1 | > 32 µg/mL | 2 µg/mL (≈ 7.08 µM) | 8 µg/mL (≈ 28.3 µM) | 16 µg/mL (≈ 56.7 µM) | 1 µg/mL (≈ 3.54 µM) | > 32 µg/mL | 1 µg/mL (≈ 3.54 µM) | 2 µg/mL (≈ 7.08 µM) | 2 µg/mL (≈ 7.08 µM) | 32 µg/mL | 1 µg/mL (≈ 3.54 µM) | 2 µg/mL (≈ 7.08 µM) | 2 µg/mL (≈ 7.08 µM) | – | –
CO[C@H]1CCCCCCCCC[C@@H](C)OC(=O)C2CC2C1=O (mixture of isomers) | > 64 µg/mL | > 64 µg/mL | > 64 µg/mL | > 64 µg/mL | > 64 µg/mL | > 64 µg/mL | > 64 µg/mL | > 64 µg/mL | > 64 µg/mL | > 64 µg/mL | > 64 µg/mL | > 64 µg/mL | > 64 µg/mL | – | –
CO[C@H]1CCCCCCCCC[C@@H](C)OC(=O)/C(C)=C/C1=O | > 64 µg/mL | > 64 µg/mL | > 64 µg/mL | > 64 µg/mL | > 64 µg/mL | > 64 µg/mL | > 64 µg/mL | > 64 µg/mL | > 64 µg/mL | > 64 µg/mL | > 64 µg/mL | > 64 µg/mL | > 64 µg/mL | – | –
CC(=O)N(CCOc1ccccc1)C1CC(=O)[C@@H](OC(=O)CCC(=O)OC(C)(C)C)CCCCCCCCC[C@@H](C)OC1=O (stereo not given in full) | > 32 µg/mL | > 32 µg/mL | > 32 µg/mL | > 32 µg/mL | > 32 µg/mL | > 32 µg/mL | > 32 µg/mL | > 32 µg/mL | > 32 µg/mL | > 32 µg/mL | > 32 µg/mL | > 32 µg/mL | > 32 µg/mL | – | –
Cc1nc2c([nH]1)CCCCCCCCC[C@@H](C)OC(=O)/C=C/2 | > 64 µg/mL | 32 µg/mL (≈ 105 µM) | 16 µg/mL (≈ 52.6 µM) | > 64 µg/mL | 16 µg/mL (≈ 52.6 µM) | > 64 µg/mL | 32 µg/mL (≈ 105 µM) | 32 µg/mL (≈ 105 µM) | 32 µg/mL (≈ 105 µM) | > 64 µg/mL | 32 µg/mL (≈ 105 µM) | 16 µg/mL (≈ 52.6 µM) | 8 µg/mL (≈ 26.3 µM) | – | –
CO[C@H]1CCCCCCCCC[C@@H](C)OC(=O)C(S(=O)(=O)c2ccccc2)CC1=O (stereo not given in full) | > 64 µg/mL | 4 µg/mL (≈ 9.12 µM) | 4 µg/mL (≈ 9.12 µM) | 32 µg/mL (≈ 73 µM) | 2 µg/mL (≈ 4.56 µM) | > 64 µg/mL | 1 µg/mL (≈ 2.28 µM) | 2 µg/mL (≈ 4.56 µM) | 1 µg/mL (≈ 2.28 µM) | 32 µg/mL | 1 µg/mL (≈ 2.28 µM) | 4 µg/mL (≈ 9.12 µM) | 2 µg/mL (≈ 4.56 µM) | – | –
